# PKA-R2B act = activators of PKA-R2B holoenzyme, primary screen, biochemical, fluorescence polarization, Cy5-IP20, human. AID 504700, 2011. activation, % at 11.4 µM. 0.079% of 340,000 active. PKA-R2B holoenzyme dissociation; R2B truncated from residue 108, S112A mutant; 0% DMSO only, 100% 113 µM cGMP. cAMP-dependent protein kinase catalytic subunit beta (Homo sapiens) + cAMP-dependent …;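 active = activation above a cutoff set at the mean over all compounds plus 3 SD, cut at about 18% in these data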;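 note: higher means more holoenzyme dissociation and a rise in polarization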
# PKA-R1A act = activators of PKA-R1A holoenzyme, primary screen, biochemical, fluorescence polarization, Cy5-IP20, bovine R1A, mouse PKAc. PKA-R1A dissociation; scaled: DMSO 0%, 113 µM cGMP 100%. 0.083% of 340,000 active. activation, % at 11.4 µM. cAMP-dependent protein kinase type I-alpha regulatory subunit (Bos taurus) + …;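 active = percent activation above the mean of all tested compounds plus 3 SD, cut at about 19% in these data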;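 note: higher means more PKAc released from R1A so a rise in polarization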
# Tn7 DDE FP = inhibitors of Tn7 peptide binding to fibrin DD(E), primary screen, biochemical, fluorescence polarization, human fibrin, Tn7 probe. Fibrinogen beta chain (Homo sapiens), P02675. FP displacement of FITC-Tn7 peptide from fibrin DD(E); 0% = median of compound wells per plate. inhibition, % at 8.3 µM. AID 720508, 2013. 0.13% of 370,000 active;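 active = inhibition above the mean of compounds falling within the control limits plus 3 SD of them, cut at about 14% in these data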;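 note: 0% = plate median of compound wells and 100% = 10 µM Aha-Tn7 peptide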
#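 Also added: labelled Tn7 tracer, 0.1 µM; Assay system: human fibrin DD(E) protein; Amount: 2 µM fibrin DD(E); Schedule: 10 min compound pre-incubation, 3 h probe incubation at room temperature; Repeats: one replicate per compound; Read-out basis: percent inhibition; Measured by: fluorescence polarization of the labelled Tn7 tracer.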
# Neddylation inh = inhibitors of cullin neddylation, primary screen, biochemical, TR-FRET, uHTS, NAE and Ubc12; AID 651699, 2012; 0.58% of 360,000 active; inhibition, % at 25 µM; in the data active = inhibition above about 36%
# Target sequence (P61081 whole entry, looked up): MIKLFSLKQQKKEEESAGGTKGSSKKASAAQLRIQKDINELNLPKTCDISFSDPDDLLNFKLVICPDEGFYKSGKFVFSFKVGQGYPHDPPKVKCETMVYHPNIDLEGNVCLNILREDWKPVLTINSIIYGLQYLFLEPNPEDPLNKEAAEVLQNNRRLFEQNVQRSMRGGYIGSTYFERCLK
# Target sequence (Q13564 whole entry, looked up): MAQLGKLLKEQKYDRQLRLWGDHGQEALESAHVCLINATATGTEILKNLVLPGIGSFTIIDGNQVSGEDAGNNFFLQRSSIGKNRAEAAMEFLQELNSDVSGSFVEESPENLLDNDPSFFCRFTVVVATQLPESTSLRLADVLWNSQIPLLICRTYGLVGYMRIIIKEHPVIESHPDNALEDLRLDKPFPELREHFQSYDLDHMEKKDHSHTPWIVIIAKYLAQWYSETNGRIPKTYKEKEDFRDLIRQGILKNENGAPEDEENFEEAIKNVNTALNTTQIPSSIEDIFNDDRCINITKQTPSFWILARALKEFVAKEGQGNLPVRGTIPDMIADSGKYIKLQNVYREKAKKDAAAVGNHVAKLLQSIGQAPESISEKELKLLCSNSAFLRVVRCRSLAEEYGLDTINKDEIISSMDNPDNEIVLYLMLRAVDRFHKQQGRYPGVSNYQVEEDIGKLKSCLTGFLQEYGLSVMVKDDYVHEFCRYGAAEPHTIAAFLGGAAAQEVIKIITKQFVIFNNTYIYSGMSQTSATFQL
# DDE Tn6 FP inh = inhibitors of Tn6 peptide binding to fibrin DD(E), primary screen, biochemical, fluorescence polarization, human fibrin, Tn6 probe | Fibrin DD(E) TRITC-Tn6 fluorescence polarization displacement | inhibition, % at 8.3 µM | 0.21% of 370,000 active;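 active = inhibition above a per-campaign cutoff: mean of compounds within control limits plus 3 SD, cut at about 15% in these data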;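 note: 0% = median of all compound wells on the plate and 100% = blocking peptide control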
# Neddyl conf = blockade of NEDD8 conjugation to cullin – biochemical, TR-FRET, single concentration, confirmation; shares compounds with Neddylation inh; TR-FRET cullin neddylation biochemical assay; calls only at 25 µM; 13% of 1,800 active; AID 652217, 2013; in the data active = inhibition above about 40%;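 note: neddylation substrate is the cullin 1 ring ligase complex with SKP2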
# * hit, by the source's call; i = inactive; . = no result shown; + = active, no number. Compounds with a hit are over-represented: about 1% of the library has one in this group of screens.
SMILES,PKA-R2B act,PKA-R1A act,Tn7 DDE FP,Neddylation inh,DDE Tn6 FP inh,Neddyl conf
c1cnc2ccc(-c3ccc4ncccc4c3)cc2c1,-11,-20,-5,45*,1,i
CCCCN(C)C(=O)CSc1nnc(-c2cc(OC)c(OC)c(OC)c2)o1,.,.,-4,.,1,.
CCC(=O)Nc1cc(-c2nn(C)c(=O)c3ccccc23)ccc1N1CCCCC1,3,-5,-3,38*,-7,i
CCCCN(C)C(=O)CCC(=O)Nc1ccc2nc(N3CCN(C)CC3)cc(C)c2c1,-1,-4,6,45*,6,i
CCOc1c(Br)cc(CNC2CCCCCCC2)cc1OC,-2,9,5,6,6,.
COc1ccc(OC)c(NC(=O)Nc2c(O)ccc3ccccc23)c1,-8,-3,6,6,-4,.
COc1ccccc1C(=O)NC(=O)CSc1nnc2ccccn12,-1,-7,6,44*,-2,i
CC1(C)Cc2nc3sc(C(=O)NCCCO)c(N)c3cc2CO1,4,7,4,7,-11,.
Cc1ccc(S(=O)(=O)Nc2nc3ccccc3nc2NCC2CCCO2)c(C)c1 (stereo unspecified),-3,-10,-2,47*,-10,.
N#C/C(=C\c1cccnc1)C(=O)Nc1ccccc1,-7,8,1,-4,-3,.
COC(=O)CCC(=O)OC1(C)C(=O)C=C2C=C(C3CC3)N(c3cccc(C#N)c3)C=C2C1=O (stereo unspecified),5,-14,-5,44*,4,i
O=S(=O)(NCc1cccs1)c1ccc(Br)cc1,6,-9,-4,-4,7,.
CC(C)(C)NC(=O)[C@@H](c1cccnc1)N(C(=O)c1ccco1)c1ccc(C(C)(C)C)cc1,.,.,-1,.,2,.
CCNc1nc(N)c([N+](=O)[O-])c(Nc2cccc(Cl)c2)n1,.,.,0,.,1,.
CNC(=O)c1c(NC(=O)c2cccc(N3C(=O)CCC3=O)c2)sc2c1CCCC2,-10,-4,-1,.,-5,.
Cc1cc(Nc2cccc(Cl)c2)nc(NCc2ccccc2)n1,-15,2,-6,45*,-8,.
Cc1nc2c(C(=O)N3CCN(c4ccccn4)CC3)cnn2c(C)c1Cc1cccc(Cl)c1,-9,-2,1,45*,-2,i
Nc1nc2ccccc2nc1N,9,-12,9,43*,-6,+
Cc1ccc(CC(=O)Nc2ccc(F)c([N+](=O)[O-])c2)cc1C,-13,-5,0,-33,1,.
COc1cc(OC)cc(-c2oc3cccnc3c2C#CCCO)c1,-3,14,4,37*,1,+
C[C@@H](CO)NC(=O)c1ccc2c3n(nc2c1)-c1ccccc1CO3,-7,-1,6,29,2,.
O=C(NCCCc1ccccc1)OC1CC2CC1[C@H]1CCCCN1C2 (stereo partly specified),.,.,2,.,13,.
COc1ccccc1NS(=O)(=O)c1cccc(C(=O)N/N=C/c2c(CO)cnc(C)c2O)c1,-13,-3,-4,41*,0,.
O=c1[nH]c2cc3c(cc2cc1CN(Cc1ccccc1)Cc1nnnn1Cc1ccco1)OCCO3,2,-1,-3,8,-9,.
CC1(C)Cc2c(sc(NC(=O)c3ccc4c(c3)OCCO4)c2C(N)=O)C(C)(C)N1,3,-12,3,40*,-9,i
SMILES,PKA-R2B act,PKA-R1A act,Tn7 DDE FP,Neddylation inh,DDE Tn6 FP inh,Neddyl conf
O=C(c1cccc(NC2=NC3CS(=O)(=O)CC3S2)c1)N1CCN(c2ccc(F)cc2)CC1 (stereo unspecified),-16,-6,-4,4,-6,.
Cc1ccc(-n2nnnc2-c2cccs2)cc1[N+](=O)[O-],-4,-1,-5,51*,0,i
Cc1ccc(C(=O)c2oc3ccccc3c2NC(=O)c2cc(-c3ccccc3O)n[nH]2)cc1,-9,1,-4,.,6,.
CC(C)N1CCCCC(NC(=O)c2ccc(Br)cc2)C1=O (stereo unspecified),.,.,-5,.,-1,.
CCn1c2ccccc2c2cc(NC(=O)COC(=O)c3ccc(F)cc3Cl)ccc21,.,.,0,.,-4,.
COc1cc(/C=C/C(=O)OC(C)C(=O)NC2CCCCC2C)cc(Cl)c1OC (stereo unspecified),-8,-4,-1,40*,-3,i
CCCN1CCCCC(NC(=O)c2ccc(-c3ccccc3)cc2)C1=O (stereo unspecified),.,.,8,.,-8,.
Nc1nccc(/C=C/c2c(Cl)cccc2Cl)n1,-3,3,-7,30,-8,.
CC(C)CN(CC(C)C)c1nc(N)c(C#N)c(CC#N)c1C#N,-3,-10,-3,38*,-2,.
CC(C)(C)NC(=O)C(c1ccncc1)n1c(=O)c(-c2ccco2)nc2ccccc21 (stereo unspecified),.,.,1,40*,-1,.
O=C(Nc1ccc(-n2cnnn2)cc1)c1cn2ccccc2n1,-10,-7,.,52*,.,i
CCOC(=O)[C@]12CCCCC/C=C\1N(Cc1ccc(OC)cc1)C(=O)[C@H]2CC(=O)NCC12CC3CC(CC(C3)C1)C2,.,.,0,.,-3,.
Cc1cccc(N(C(=O)c2snc(C(N)=O)c2N)C(C(=O)NCC2CCCO2)c2ccc3ncccc3c2)c1 (stereo unspecified),4,5,1,48*,-4,.
Cc1ccc(S(=O)(=O)N2CC[C@@]3(Cc4ccccc4)Cc4ccccc4C[C@@H]23)cc1,.,.,-11,.,3,.
CCCCN(C)C(=O)CCC(=O)Nc1ccc2nc(N3CCOCC3)cc(C)c2c1,-6,-10,5,.,3,.
c1cc2c3c(cccc3c1)NC1(CCC3(CC1)Nc1cccc4cccc(c14)N3)N2,0,-11,-2,58*,1,.
CC(=O)Nc1sc2c(c1-c1nc(-c3ccccc3)cs1)CCN(C(C)C)C2,.,.,-2,.,-7,.
Cc1cc(-c2ccccc2)nc2oc(C(=O)NN)c(N)c12,14,-1,-3,43*,-2,+
Nc1nccc(/C=C/c2ccc(Cl)cc2)n1,-13,-2,-6,37*,7,i
CC(C)(C)C1c2[nH]c3ccccc3c2CCN1Cc1cccc(OCCO)c1 (stereo unspecified),-6,1,-5,52*,4,i

# Bioassay records deposited in PubChem by several laboratories.
